Laboratory results reported in ChEMBL document CHEMBL1671701, “Discovery of potent small-molecule inhibitors of multidrug-resistant Plasmodium falciparum using a novel miniaturized high-throughput luciferase-based assay” (Antimicrob Agents Chemother, 2010).
Counter-ions that a name gives are not always drawn.

Tests used:
Plasmodium falciparum [1] = experiment: Antiplasmodial activity against Plasmodium falciparum 3D7 infected in RBCs by firefly luciferase reporter gene assay; type: functional, organism-based; conditions: Plasmodium falciparum, 3D7
In short: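 Sorbitol-synchronised 3D7 expressing firefly luciferase from the HRPII promoter, at 1% late-ring parasitemia and 3% hematocrit in RPMI/albumax II medium. Sixteen 2-fold dilutions from 17 μM to 0.5 nM, 48 h at 37°C under 5% O2/5% CO2/N2. Bright-Glo luminescence is normalised to untreated infected and uninfected-RBC wells. IC50 by four-parameter logistic fit.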

[2] = Cytotoxicity activity against human HAEC cells after 24 hrs; type: cell-based
HepG2 = experiment: Cytotoxicity activity against human HepG2 cells after 24 hrs; type: cell-based; conditions: HepG2, 24 h
Plasmodium falciparum [3] = experiment: Antiplasmodial activity against multidrug-resistant Plasmodium falciparum TM90C2B by SYBR Green 1-based fluorescence assay; type: functional, organism-based
In short: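 Resistant TM90C2B parasites are treated over a dose range and growth is read as SYBR green I fluorescence. IC50 comes from a fit of the log dose-response relationship, as the mean of at least three separate experiments.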

Plasmodium falciparum [4] = experiment: Antiplasmodial activity against Plasmodium falciparum 3D7 by SYBR Green 1-based fluorescence assay; type: functional, organism-based

SMILES | IC50 (Plasmodium falciparum [1]) [nM] | IC50 [2] [nM] | IC50 (HepG2) [nM] | IC50 (Plasmodium falciparum [3]) [nM] | IC50 (Plasmodium falciparum [4]) [nM]
CC(=O)N(C1=C(N(C)C)C(=O)c2ccccc2C1=O)c1ccc(Cl)cc1 | 14 | 41000 | 8100 |  | 
CC(=O)N(C1=C(N2CCOCC2)C(=O)c2ccccc2C1=O)c1ccccc1 | 780 |  |  | 530 | 1600
c1cc(CN2CCCCC2)cc(OCCCNc2nc3ccccc3s2)c1 [ZOLANTIDINE] |  | 75000 | 76000 |  | 
CC(=O)N(C1=C(N(C)C)C(=O)c2ccccc2C1=O)c1cccc(Cl)c1 | 14 | 45000 | 5100 | 72 | 140
CC(=O)N(C1=C(N(C)C)C(=O)c2ccccc2C1=O)c1cccc(F)c1 | 11 |  |  | 74 | 110
COc1cccc2c1C(=O)c1c(O)c3c(c(O)c1C2=O)C[C@@](O)(C(=O)CO)C[C@@H]3O[C@H]1C[C@H](N)[C@H](O)[C@H](C)O1 [DOXORUBICIN] |  | 13000 | 69000 |  | 
COc1cccc(N(C(C)=O)C2=C(N(C)C)C(=O)c3ccccc3C2=O)c1 | 5.3 | 11000 | 13000 | 31 | 35
O=C1C(O)=C([C@H]2CC[C@H](c3ccc(Cl)cc3)CC2)C(=O)c2ccccc21 [ATOVAQUONE] | 0.41 |  |  | 12000 | 0.8
CC(=O)N(C1=C(N(C)C)C(=O)c2ccccc2C1=O)c1cccc(Br)c1 | 32 |  |  | 94 | 130
CC(=O)N(C1=C(N2CCOCC2)C(=O)c2ccccc2C1=O)c1cccc(Cl)c1 | 790 |  |  | 510 | 1800
CC(=O)N(C1=C(N(C)C)C(=O)c2ccccc2C1=O)c1ccc(F)c(F)c1 | 25 |  |  | 110 | 170
CN(C)c1nc(N)c(C(=O)NC(=N)N)nc1Cl [5-(N,N-DIMETHYL)AMILORIDE HYDROCHLORIDE] | 1100 |  |  |  | 
C=CC[N+](C)(C)c1ccc(CCC(=O)CCc2ccc([N+](C)(C)CC=C)cc2)cc1 | 107 |  |  |  | 
N#Cc1ccc2c(c1)N(CCCN1CCC(O)CC1)c1ccccc1S2 [PERICIAZINE] | 6560 |  |  |  | 
Cc1ccc(CS(=O)(=O)N2CCN(CCCC(c3ccc(F)cc3)c3ccc(F)cc3)CC2)cc1 | 800 |  |  |  | 
CCNC(=O)N1CCN(CCCC(c2ccc(F)cc2)c2ccc(F)cc2)CC1 [AMPEROZIDE] |  | 83000 | 95000 |  | 
CN1CCc2cccc3c2[C@H]1Cc1ccc(O)c(O)c1-3 [APOMORPHINE HYDROCHLORIDE] | 373 |  |  |  | 
c1ccc(CCN2CCC(NC3CCCCC3)CC2)cc1 | 890 |  |  |  | 
Oc1c(Cl)cccc1C1=NN=C(c2ccc(F)cc2)C1 | 1500 |  |  |  | 
c1cc(CN2CCCCC2)cc(OCCCNc2nc3ccccc3s2)c1 [ZOLANTIDINE DIMALATE] | > 22800 |  |  |  | 
